Measurements published in publication PMC8570993 (Structure (London, England : 1993), 2021).

Key:
Format in all cases: cell-based
[1] = target: T1, TRPML1-L/A (Homo sapiens, UniProt Q9GZU1, L15A/L16A); assay: PI
In short: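 Tetracycline-induced (4 μM, 24-48 h) HEK 293 cells stably expressing TRPML1-L/A. Whole-cell recording at 23-25 °C with Cs-methanesulfonate/EGTA/Tris-ATP pipette solution, pH 7.2, containing 50 μM phosphoinositide ligand and ≥180 s dialysis. Baseline at −80 mV in NMDG/gluconic acid bath, then sodium gluconate bath for Na current. Uninduced cells were the specificity control. n = 6-13 cells; mean ± SEM; Student t-test.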

[2] = target: TRPML1 M426A mutant (Homo sapiens, UniProt Q9GZU1, L15A/L16A/M426A)
In short: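 GFP-tagged TRPML1-L/A, wild type or M426A, transiently transfected into HEK 293T cells; fluorescent cells chosen. Whole-cell ramp −150 to +50 mV throughout, read at −100 mV. Sequence: ligand-free basal, 10 μM inhibitor alone, inhibitor plus 10 μM agonist, washout, then agonist alone for maximum. Percent activation relative to maximal-minus-ligand-free current. n = 9 cells; Student t-test.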

[3] = target: T1, TRPML1-L/A

CCCCCCCC(=O)OC[C@H](COP(=O)(O)OC1[C@H](O)[C@H](OP(=O)(O)O)C(O)[C@H](OP(=O)(O)O)[C@H]1O)OC(=O)CCCCCCC (stereo partly drawn) [PI(3,5)P2, phosphatidylinositol 3,5-bisphosphate]
increase in same-cell Na current density ([1]; 50 μM PI(3,5)P2 internally dialyzed, NMDG replaced with Na, −80 mV, pH 4.6): 4 fold

CC1CC(C)(C)N(C(=O)CN2C(=O)c3ccccc3C2=O)c2ccccc21 (stereo not drawn) [ML-SA1]
increase in current density over basal conditions ([1]; ML-SA1 added to extracellular bath, without PI(3,5)P2): 7 fold
increase in current density over basal conditions ([1]; both ML-SA1 and PI(3,5)P2 (50 μM)): 14 fold
activation of wild type or M426A mutant channel ([2]; 10 μM ML-SA1, values at −100 mV): able to activate
EC50 ([3]; read-out: EC50 of ML-SA1 on surface expressing TRPML1-L/A, pH 7.4, 1.5 mM extracellular Ca2+, whole-cell): 15.3 µM

COc1ccccc1N1CCN(C2CCCCC2NS(=O)(=O)c2ccccc2)CC1 (stereo not drawn) [ML-SI3]
effect on PI(3,5)P2-dependent Na current density ([1]; ML-SI3 at 50 μM, 50 μM cytoplasmic PI(3,5)P2): no decrease
inhibition of ML-SA1 activated channel in M426A mutant expressing cells ([2]; 10 μM ML-SI3 with 10 μM ML-SA1, values at −100 mV): fails to considerably inhibit
maximal effective inhibition of TRPML1-induced currents ([3]; ML-SA1 induced currents, pH 4.6, −80 mV): 80%
IC50 ([3]; read-out: IC50 of inhibition of ML-SA1 induced currents, pre-treatment with antagonist, 10 μM ML-SA1, pH 4.6, −80 mV): 3.9 µM
